Activity calls are given as the source filed them. The calls are words filed in the database; no cut-off is given here. Where a SMILES comes first, the peptide text is derived from it.
Tests used:
Streptococcus pyogenes [1] = experiment: Inhibition of Streptococcus pyogenes His-tagged IdeS expressed in Escherichia coli BL21 using IgG1 as substrate at 30 mM incubated for 15 mins prior to substrate addition measured after 20 mins
How it was run: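 IdeS with tag removed (TEV cleavage, Ni2+ and size-exclusion repurification), stored in PBS. Enzyme preincubated 15 min at room temp with analogue (30 mM stock in 50% DMSO/phosphate pH 7.4) before adding human IgG1. Final IdeS 0.8 μM, analogue at 4.8×10^3 molar excess. 20 min at 37 °C, stopped with iodoacetamide. Triplicates, PBS-for-IdeS controls. Read by SPR as fraction of active IdeS from an IdeS standard curve.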

Streptococcus pyogenes [2] = experiment: Inhibition of Streptococcus pyogenes His-tagged IdeS expressed in Escherichia coli BL21 using IgG1 as substrate at 30 mM incubated for 15 mins prior to substrate addition measured after 20 mins by SDS-PAGE analysis
How it was run: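 Tag-free IdeS (TEV-cleaved, repurified) preincubated 15 min at room temp with peptide or analogue (30 mM stock in 50% DMSO/phosphate pH 7.4), then IgG1 substrate added. Final IdeS 0.8 μM with 4.8×10^3 molar excess of compound. 20 min at 37 °C, quenched with iodoacetamide, IgG cleavage products detected by SDS-PAGE. Triplicates plus enzyme-free controls.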

[3] = target: T1, Streptopain (Streptococcus pyogenes) (UniProt P0C0J0); experiment: Inhibition of Streptococcus pyogenes 5448 SpeB using n-bezoyl-proline-phenylalanine-arginine-p-nitroanilide hydrochloride as substrate at 30 mM incubated for 15 mins prior to substrate addition measured after 30 mins by colorimetry
T1 sequence (whole entry): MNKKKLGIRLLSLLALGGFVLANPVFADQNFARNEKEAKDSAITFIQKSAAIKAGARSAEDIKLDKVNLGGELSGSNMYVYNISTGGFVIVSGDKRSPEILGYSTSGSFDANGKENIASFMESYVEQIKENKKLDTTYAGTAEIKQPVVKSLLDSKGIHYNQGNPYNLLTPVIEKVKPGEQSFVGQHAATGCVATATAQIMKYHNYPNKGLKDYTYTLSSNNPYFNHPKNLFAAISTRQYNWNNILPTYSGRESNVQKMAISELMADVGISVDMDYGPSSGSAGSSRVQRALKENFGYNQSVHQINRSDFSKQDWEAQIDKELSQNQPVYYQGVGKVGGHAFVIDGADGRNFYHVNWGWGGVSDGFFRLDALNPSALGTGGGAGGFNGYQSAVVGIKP
How it was run: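 SpeB purified from S. pyogenes 5448 culture supernatant (ammonium sulfate precipitation, ion exchange), activated with 2 mM DTT 30 min at 37 °C. Activated enzyme preincubated 15 min at room temperature with analogue (30 mM stock in 50% DMSO/phosphate pH 7.4; 4.8×10^3 molar excess over 0.28 μM final SpeB). Then 1 mM BPFA substrate in 0.1 M phosphate pH 6 added; OD405 change recorded. Activity expressed relative to uninhibited enzyme.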

Papain (Carica papaya) = target: T2, Papain (Carica papaya) (UniProt P00784); experiment: Inhibition of papaya papain using Nalpa-benzoyl-DL-arginine 4-nitroanilide hydrochloride as substrate at 30 mM incubated for 10 mins prior to substrate addition measured after 2 hrs by colorimetry
T2 sequence (whole entry): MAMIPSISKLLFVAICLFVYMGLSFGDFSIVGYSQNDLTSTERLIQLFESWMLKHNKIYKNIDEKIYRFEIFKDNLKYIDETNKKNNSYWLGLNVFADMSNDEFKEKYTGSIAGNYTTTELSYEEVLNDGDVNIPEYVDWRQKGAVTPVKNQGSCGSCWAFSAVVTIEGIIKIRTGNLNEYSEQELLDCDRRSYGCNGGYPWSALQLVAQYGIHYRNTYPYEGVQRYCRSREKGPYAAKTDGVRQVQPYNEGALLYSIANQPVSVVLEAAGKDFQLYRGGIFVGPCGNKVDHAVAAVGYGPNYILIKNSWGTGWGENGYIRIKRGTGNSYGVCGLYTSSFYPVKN
How it was run: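 Papain in pH 6.2 phosphate buffer with 1.23 mM EDTA and 1.23 mM DTT, preincubated 10 min at room temp with compound (30 mM stock in 50% DMSO/phosphate pH 6.2). Final papain 0.9 μM, compound at 4.8×10^3 molar excess. Substrate added from 100 mM DMSO stock, 2 h at 37 °C, stopped with acetic acid, Abs405 read. Duplicates on two occasions. Activity relative to no-inhibitor control.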

[4] = Inhibition of Streptococcus pyogenes His-tagged IdeS expressed in Escherichia coli BL21 using IgG1 as substrate by SDS-PAGE analysis
How it was run: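 Ki by competitive-inhibition fit of initial velocities. 2 μM IdeS with repurified polyclonal IgG at 150, 100, 50, 20 or 10 μM, inhibitor at 5, 2, 0.5 mM or 5, 2.5, 1 mM. Initial cleavage read by non-reducing SDS-PAGE densitometry of IgG, single-cleaved IgG, F(ab')2 and 1/2Fc bands, weighted by mass.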

[5] = Selectivity ratio of Ki for Streptococcus pyogenes IdeS to Ki for papaya papain

| Compound | inhibition (Streptococcus pyogenes [1]) | inhibition (Streptococcus pyogenes [2]) | inhibition [3] | inhibition (Papain (Carica papaya)) | Ki [4] [mM] | Ratio Ki [5] |
| --- | --- | --- | --- | --- | --- | --- |
| NC(=O)[C@@H]1CCCN1C(=O)CN[C@H]1CCCNC1 | Active | – | – | – | – | – |
| NCC(=O)NCC(=O)N1CCC[C@H]1C(=O)N[C@@H](CO)C(=O)O (H-GGPS-OH) | – | inactive | – | – | – | – |
| CC(C)C[C@H](N)C(=O)N1CCC[C@H](NCC(=O)N2CCC[C@H]2C(N)=O)C1 | Active | – | inactive | Active | – | – |
| CC(C)C[C@H](N)C(=O)N1CCC[C@H](NCC(N)=O)C1 | Active | – | inactive | inactive | – | – |
| H-LLGGPS-OH | – | inactive | – | – | – | – |
| CC(C)C[C@H](N)C(=O)N1CCC[C@@H](NCC(N)=O)C1 | Active | – | inactive | inactive | 5.7 | 16 |
| NCC(=O)N1CCC[C@@H](N2CCC[C@H]2C(N)=O)C1 | Active | – | – | – | – | – |
| CC(C)[C@H](NC(=O)[C@H](CO)NC(=O)[C@@H]1CCCN1C(=O)CN)C(=O)O (H-GPSV-OH) | – | inactive | – | – | – | – |
| CC(C)C[C@H](N)C(=O)N1CCC[C@@H](NCC(=O)N2CCC[C@H]2C(N)=O)C1 | Active | – | inactive | – | – | – |
| NC(=O)CN[C@@H]1CCCNC1 | Active | – | inactive | inactive | – | – |
| NCC(=O)NCC(=O)O (H-Gly-Gly-OH) | Active | inactive | – | – | – | – |
| CCN(CC(N)=O)[C@@H]1CCCN(C(=O)[C@H](CC(C)C)NC(=O)[C@@H](N)CC(C)C)C1 | Active | – | Active | – | – | – |
| CC(C)C[C@H](N)C(=O)NCC(=O)NCC(=O)N1CCC[C@H]1C(=O)O (H-LGGP-OH) | Active | inactive | – | – | – | – |
| NC(=O)[C@@H]1CCCN1C(=O)CN[C@@H]1CCCNC1 | Active | – | – | Active | – | – |
| NC(=O)CN[C@H]1CCCNC1 | Active | – | inactive | inactive | 6.7 | 16 |
| CC(C)C[C@H](NC(=O)[C@@H](N)CC(C)C)C(=O)NCC(=O)NCC(=O)O (H-LLGG-OH) | Active | inactive | Active | – | – | – |
| NCC(=O)N1CCC[C@H](N2CCC[C@H]2C(N)=O)C1 | Active | – | – | – | – | – |
| CC(C)C[C@H](N)C(=O)NCC(=O)N1CCC[C@@H](N2CCC[C@H]2C(N)=O)C1 | Active | – | Active | Active | – | – |
| CC(C)C[C@H](NC(=O)[C@@H](N)CC(C)C)C(=O)N1CCC[C@@H](NCC(N)=O)C1 | Active | – | inactive | – | – | – |
| CCN(CC(N)=O)[C@H]1CCCN(C(=O)[C@H](CC(C)C)NC(=O)[C@@H](N)CC(C)C)C1 | Active | – | Active | – | – | – |
| CC(C)C[C@H](NC(=O)[C@@H](N)CC(C)C)C(=O)N1CCC[C@H](NCC(N)=O)C1 | Active | – | inactive | – | – | – |
| H-PELLGGPS-OH | – | inactive | – | – | – | – |
| CC(C)C[C@H](N)C(=O)NCC(=O)N1CCC[C@H](N2CCC[C@H]2C(N)=O)C1 | Active | – | Active | – | – | – |
| H-ELLGG-OH | – | inactive | – | – | – | – |

From ChEMBL document CHEMBL2034923, “3-aminopiperidine-based peptide analogues as the first selective noncovalent inhibitors of the bacterial cysteine protease IdeS” (J Med Chem, 2012)
